The record followed here is ChEMBL document CHEMBL4334444, “Studies of Jatrogossone A as a Reactive Oxygen Species Inducer in Cancer Cellular Models” (J Nat Prod, 2019).

The source made the active and inactive calls. The calls are words filed in the database; no cut-off is given here.

Data set [1] relates to B-ALL. Put plainly: Antiproliferative activity against mouse B-ALL cells expressing wild type BCR-ABL assessed as reduction in cell viability at 1 to 10 uM by CellTiter-Glo assay. In kind it is functional, cell-based. In a few lines:
(§1)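 CellTiter-Glo luminescent viability readout. Cells kept at 37 °C under 5% CO2. HMEC primary cells grown in basal medium with growth kit; leukemia lines and murine BCR-ABL (WT, Bax/Bak DKO) cultured per earlier description. Positive controls: staurosporine 25 μM, gambogic acid 10 μM, a toxic quinoline. At least two biological replicates in technical triplicate; luminescence normalized to untreated controls; EC50 computed.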
(In general: In ATP-based viability assays light output follows the ATP content of the culture.)

Data set [2] has as its system UoC-B1. Nature of the data set: Antiproliferative activity against human UOCB1 cells assessed as reduction in cell viability at 1 to 10 uM by CellTiter-Glo assay. In kind it is functional, cell-based. The essentials:
as §1

Data set [3] relates to SUM149PT. Put plainly: Antiproliferative activity against human SUM149 cells assessed as reduction in cell viability at >10 uM after 48 hrs by propidium iodide staining based fluorescence assay. In kind it is functional. The essentials: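 MDA-MB-231 and SUM149 seeded at 6 × 10^4 to 2 × 10^5 cells/well, cultured 24 h, then exposed for 48 h. Cells fixed in cold methanol, stained with 0.4% propidium iodide, fluorescence imaged. Viability expressed as percent surviving cells relative to vehicle wells.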

The subject of data set [4] is U2OS. Nature of the data set: Antiproliferative activity against human U2OS assessed as reduction in cell viability at >10 uM by CellTiter-Glo assay. In kind it is functional, cell-based. In a few lines: as §1
Data set [5] deals with KOPN-8. Nature of the data set: Cell cycle arrest in human KOPN8 cells assessed as increase in accumulation at G2/M phase at 10 uM incubated for 24 hrs by propidium iodide staining based flow cytometric analysis relative to control. It counts as functional. The essentials: (§2)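 KOPN-8 plated at 1.00 × 10^6 cells/plate, held 12 h at 37 °C, treated 24 h at 10 μM; DMSO vehicle and 2 μM staurosporine as controls. Cells fixed in cold methanol, RNase-treated, stained with PI (50 μg/mL); cell-cycle distribution by flow cytometry.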
For orientation: In flow cytometry, cells or beads pass a laser one at a time.

Data set [6] concerns KOPN-8. Nature of the data set: Cell cycle arrest in human KOPN8 cells assessed as decrease in accumulation at S phase at 10 uM incubated for 24 hrs by propidium iodide staining based flow cytometric analysis relative to control. It counts as functional. The following applies: KOPN-8, 24 h. The essentials: as §2
In data set [7] the test system is KOPN-8. Nature of the data set: Induction of apoptosis in human KOPN8 cells at 10 uM by Annexin V-FITC and propidium iodide staining based flow cytometry. In kind it is functional, cell-based. The conditions noted are these: TDE = time-dependent effect. In a few lines: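 KOPN-8 cells were plated at 1.00 × 10^6 per plate and held 12 h at 37 °C, then treated 24 h; positive control 2 μM staurosporine, vehicle DMSO. Cells were stained with Annexin V-FITC and PI and analysed by flow cytometry (FACSCalibur). Profiles are representative of three independent biological replicates.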

In data set [8] the test system is B-ALL. Nature of the data set: Cytotoxicity against BCR-ABL p185-positive mouse B-ALL cells overexpressing human MCL-1 assessed as inhibition of cell viability after 24 hrs by AnnexinV-FITC/propidium iodide staining based flow cytometric analysis. In kind it is functional.
The test system of data set [9] is B-ALL. Put plainly: Cytotoxicity against BCR-ABL p185-positive mouse B-ALL cells transfected with empty vector assessed as inhibition of cell viability after 24 hrs by AnnexinV-FITC/propidium iodide staining based flow cytometric analysis. It counts as functional.
The test system of data set [10] is KOPN-8. Put plainly: Induction of mitochondrial membrane potential loss in human KOPN8 cells at 1 to 3 uM after 24 to 48 hrs by TMRM staining based flow cytometric analysis. In kind it is functional, cell-based. The essentials:
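TMRM flow cytometry. KOPN-8 (4 × 10^4 or 5 × 10^5 per well) or MCF-7 (2 × 10^4 or 2 × 10^5 per well) were seeded 24 h, then treated 24–48 h. FCCP 10 μM was added 10 min before staining as positive control. Cells were stained with TMRM 100 nM for 0.5 h, then PBS-washed, resuspended in PBS with 1% FBS and analysed by flow cytometry; DAPI flagged compromised cells.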

Data set [11] concerns HMEC. Put plainly: Induction of ROS generation in human HMEC cells at 30 uM incubated for 1 hr by CellROX green reagent based fluorescence assay. In kind it is cell-based. The essentials:
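CellROX green ROS assay: cells exposed 1 h at 37 °C (30 μM) with DMSO 0.5% (v/v) negative control, menadione 10 μM positive control, ± NAC (100 μM per figure legend). CellROX green added at 5 μM final, 30 min more; washed, fixed in 4% paraformaldehyde 15 min, fluorescence read at 485 ex/535 em. Mean and SD of at least three experiments; two-way ANOVA.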

A short description of data set [12]: Stability in CH3CN assessed as micheal adduct formation by measuring intact compound incubated for 16 hrs in presence of NAC by LC-MS analysis. It counts as physicochemical.
Data set [13] can be described thus: Stability in DMSO assessed as micheal adduct formation by measuring intact compound incubated for 16 hrs in presence of NAC by LC-MS analysis. It counts as physicochemical.
The subject of data set [14] is BJ. Put plainly: Cytotoxicity against human BJ cells assessed as cell viability at >100 uM by CellTiter-Glo assay. It counts as cell-based. The essentials: as §1
The subject of data set [15] is B-ALL. Put plainly: Antiproliferative activity against mouse B-ALL cells harboring Bax/Bak double knockout mutant assessed as reduction in cell viability at 0.1 to 250 uM by CellTiter-Glo assay. It counts as functional, cell-based. In a few lines:
as §1

Data set [16] concerns SUP-B15. Nature of the data set: Antiproliferative activity against human SUP-B15 cells assessed as reduction in cell viability at 0.1 to 250 uM by CellTiter-Glo assay. In kind it is functional, cell-based. The essentials: as §1
Data set [17] concerns SEM cells. Put plainly: Antiproliferative activity against human SEM cells assessed as reduction in cell viability at 0.1 to 250 uM by CellTiter-Glo assay. In kind it is functional, cell-based. In a few lines:
as §1

The subject of data set [18] is Raji. Put plainly: Antiproliferative activity against human Raji cells assessed as reduction in cell viability at 0.1 to 250 uM by CellTiter-Glo assay. It counts as functional, cell-based. In a few lines: as §1
Data set [19] relates to PBMC. Nature of the data set: Cytotoxicity against human PBMC cells assessed as reduction in cell viability at 0.1 to 250 uM by CellTiter-Glo assay. In kind it is cell-based. The essentials: as §1
Data set [20] has as its system KOPN-8. Put plainly: Cytotoxicity against human KOPN8 cells assessed as cell viability at 0.75 to 100 uM after 72 hrs in presence of pan caspase inhibitor, Z-VAD-FMK by CellTiter-Glo assay. It counts as functional, cell-based.
Data set [21] concerns KOPN-8. Nature of the data set: Induction of apoptosis in human KOPN8 cells assessed as increase in cleaved PARP 1 level at 1 to 10 uM after 3 hrs by Western blot analysis. It counts as functional, cell-based. In a few lines:
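Western blot of KOPN-8 and MCF-7 lysates made in RIPA-type buffer (Tris pH 7.5, Triton X-100, deoxycholate, SDS) with protease and phosphatase inhibitors. 30 μg protein per lane was run on 4–12% Bis-Tris SDS-PAGE and transferred to nitrocellulose. Blots were probed for cleaved caspase-7 and PARP-1 and detected with IR-dye secondaries. Menadione served as positive control: 10 μM in KOPN-8, 30 μM in MCF-7. Blots are representative of three independent experiments.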
Background: Immunoblotting shows a protein as a band on a membrane.

Data set [22] concerns HMEC. Nature of the data set: Cytotoxicity against human HMEC cells assessed as cell detachment. It counts as cell-based.
Data set [23] relates to MCF7. Nature of the data set: Upregulation of Trx expression in human MCF7 at 10 uM after 3 to 6 hrs by Western blot analysis. It counts as functional, cell-based. The essentials: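 Western blot of KOPN-8 or MCF-7 lysates, 30 μg protein per lane on 4–12% Bis-Tris SDS-PAGE and transferred to nitrocellulose. Blots were probed with an oxidative stress defense antibody cocktail (catalase, SOD1, Trx, smooth muscle actin) and tubulin, and detected with IR-dye secondaries on a LI-COR Odyssey.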

The subject of data set [24] is MCF7. Put plainly: Induction of cell death in human MCF7 cells at 10 uM after 24 hrs. In kind it is functional, cell-based.

Usually inhibition stands for the change of the read-out against control, counted positive when it falls. As usually defined, the IC50 is the concentration that gives 50% inhibition. Consider `CC(=O)O[C@H]1/C2=C/[C@@H](C)C(=O)C[C@H]3[C@@H](/C=C(\C)C(=O)[C@H]2C[C@H]1C)C3(C)C`, for which the inhibition result in data set [1], in data set [2], in data set [3] and in data set [4] was “Active” each time. Moreover, the Activity is 10% in [5], “Tde” in [7], “Toxic” in data set [11] and “Non-Toxic” in data set [14]. In addition, the inhibition at 10 µM in data set [6] is 5%. For the same compound, the IC50 in data set [8] worked out at 3.31 µM; in data set [9], 4.57 µM. Moreover, the outcome in data set [10] was Active. In addition, the Stability entry in data set [12] and in [13] was “Stable” each time.

For `CC1=C2CC(C)(C)/C=C/C(=O)/C(C)=C\C3=C[C@H](C)C[C@]3(O2)C1=O` [JATROPHONE], the inhibition entry in data set [15], in data set [16], in [17] and in [18] was “Active” each time. Also, the Activity entry in [19] and in [22] was “Toxic” in each case. The outcome in data set [20] and in [23] was inactive. Also, the result in data set [21] and in data set [24] was Active.
